Assay outcomes (PubChem)
A selection: hits, their analogues and other compounds. The true share with any hit is near 12%.
ABCG2 block: blocks JC-1 efflux by human ABCG2 transporter. Q9UNQ0. IgMXP3 cells, flow cytometry. inhibition, % at 6.6 µM. actives 0.1% (n = 190,000). AID 1325;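 active = inhibition above 80%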;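 note: 0% = DMSO and 100% = nicardipine control wells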
Target sequence (Q9UNQ0 whole entry, looked up): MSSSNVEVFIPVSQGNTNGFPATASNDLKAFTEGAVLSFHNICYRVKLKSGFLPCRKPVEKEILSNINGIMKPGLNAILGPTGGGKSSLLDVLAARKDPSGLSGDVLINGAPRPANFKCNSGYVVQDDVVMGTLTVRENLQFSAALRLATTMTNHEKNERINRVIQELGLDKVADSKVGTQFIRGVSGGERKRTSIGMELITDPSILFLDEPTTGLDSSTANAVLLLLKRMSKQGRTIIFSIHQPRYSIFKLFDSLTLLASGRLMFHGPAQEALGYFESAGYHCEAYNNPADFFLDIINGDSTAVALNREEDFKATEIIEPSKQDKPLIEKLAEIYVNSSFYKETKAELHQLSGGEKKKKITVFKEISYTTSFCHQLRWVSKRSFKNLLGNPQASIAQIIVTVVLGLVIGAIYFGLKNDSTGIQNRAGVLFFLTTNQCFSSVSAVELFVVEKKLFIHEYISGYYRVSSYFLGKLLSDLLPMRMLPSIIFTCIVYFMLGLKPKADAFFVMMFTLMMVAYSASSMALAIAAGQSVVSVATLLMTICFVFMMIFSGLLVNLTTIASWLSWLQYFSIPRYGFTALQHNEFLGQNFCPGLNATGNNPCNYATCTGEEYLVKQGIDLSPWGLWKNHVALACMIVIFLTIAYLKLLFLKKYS
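material = IgMXP3 (ABCG2) plus far-red-tagged CCRF-Adr (ABCB1) cells | amount = 3 million cells/mL, equal mix of both lines | also added = JC-1 transporter substrate | dosing = one concentration, 6.6 µM final | schedule = 10 min at 25 °C | measured by = flow cytometric JC-1 green MFI at 530 nm | read-out basis = percent efflux inhibition, scaled nicardipine 100% to DMSO 0%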
WT yeast gro inh: growth inhibition of WT yeast, mitochondrial fusion screen | mitochondrial fusion phenotypic screen, WT strain | AID 1362 | inhibition, % at 10 µM | actives 2.1% (n = 190,000); in the data active = inhibition above about 58%; tested in S. cerevisiae
RAM network inh: inhibitors of the yeast RAM network; actives 1.8% (n = 190,000); S. cerevisiae dse1pr::URA3 reporter, 5-FOA growth OD615, 2 d; analog-sensitive cbk1-as2 kinase mutant strain; inhibition, % at 50 µM; AID 868;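 active = inhibition above a set limit, 3 SD over mean compound inhibition, cut at about 8.4% in these data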;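 note: 0% = DMSO-only wells with no growth and 100% = 10 µM 1-NA-PP1 full growth; inhibition rescues growth on 5-FOA so higher OD means more RAM inhibition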
ABCB1 inh: blocks JC-1 efflux by human ABCB1 transporter. actives 0.067% (n = 190,000). inhibition, % at 6.6 µM. CCRF-Adr cells, flow cytometry; in the data active = inhibition above about 40%;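 note: 0% = vehicle and 100% = reference inhibitor; higher value means more JC-1 retained so stronger ABCB1 efflux block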
L major viab: Leishmania major promastigote growth inhibition; AID 1063; Leishmania major promastigotes, resazurin fluorescence viability; actives 9% (n = 200,000); inhibition, % at 10 µM; in the data active = inhibition above about 50%;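 note: promastigotes grown with compound for 44 hours at 28 °C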
Active calls of the source: *.

Results for C=C(C)C1CC=C(C)/C(=N/NC(=O)c2cccc([N+](=O)[O-])c2)C1 (centres undefined) ?
ABCG2 block: 23; WT yeast gro inh: 2; RAM network inh: 2; ABCB1 inh: 2; L major viab: 100*

How did CCc1c(C)nc(SCC(=O)c2cccs2)c(C#N)c1C do in these assays?
ABCG2 block: 9; WT yeast gro inh: 86*; RAM network inh: 3; ABCB1 inh: 3; L major viab: 19

How did O=C(NNC(=O)c1cccnc1SCc1cccc([N+](=O)[O-])c1)c1ccccn1 do in these assays?
ABCG2 block: 9; WT yeast gro inh: 1; RAM network inh: 2; ABCB1 inh: 1; L major viab: 98*

What do the screens show for `CC(=O)N1CCc2cc(Br)cc(S(=O)(=O)NCCCN3CCC(C)CC3)c21`?
ABCG2 block: 0; WT yeast gro inh: 3; RAM network inh: 2; ABCB1 inh: 0; L major viab: 99*

How did Cc1ccc(C)c(N2CCN(CCCNC(=O)Cn3cccc3C(=O)c3ccccc3C)CC2)c1 do in these assays?
ABCG2 block: -1; WT yeast gro inh: 80*; RAM network inh: 1; ABCB1 inh: 0; L major viab: 93*

How did Cc1ccc(/C=C2\C(=O)Nc3ccccc32)o1 do in these assays?
ABCG2 block: 10; WT yeast gro inh: 10; RAM network inh: 1; ABCB1 inh: 0; L major viab: 99*

How did Cc1cccc(OCC(=O)NCC(=O)N/N=C/c2cc(Br)ccc2OCc2ccccc2)c1 do in these assays?
ABCG2 block: 22; WT yeast gro inh: 18; RAM network inh: 4; ABCB1 inh: 1; L major viab: 92*

What do the screens show for `CC(C)NC(=O)CCn1nc(-c2ccc(Cl)cc2)c2ccccc2c1=O`?
ABCG2 block: 6; WT yeast gro inh: 3; RAM network inh: 0; ABCB1 inh: 1; L major viab: 5

Results for CCN1CCN(c2ccc(NC(=O)c3ccc([N+](=O)[O-])o3)cc2Cl)CC1 ?
ABCG2 block: 26; WT yeast gro inh: 9; RAM network inh: 1; ABCB1 inh: 4; L major viab: 101*

Results for Cc1ccc2c(Cl)cc(Cl)c(OCC(=O)Nc3cccc(S(N)(=O)=O)c3)c2n1 ?
ABCG2 block: 3; WT yeast gro inh: 10; RAM network inh: 4; ABCB1 inh: 1; L major viab: 71*

What do the screens show for `CCCc1nc2ccccc2n1Cc1ccccc1OC`?
ABCG2 block: 0; WT yeast gro inh: 27; RAM network inh: 0; ABCB1 inh: 0; L major viab: 26

How did COc1ccccc1NS(=O)(=O)c1cc(N/C(=N\S(=O)(=O)c2ccccc2)c2ccc(F)cc2)ccc1Cl do in these assays?
ABCG2 block: -10; WT yeast gro inh: -1; RAM network inh: 7; ABCB1 inh: 1; L major viab: 99*

Results for CC(C)c1nc(SCC(=O)Nc2nc3c(s2)CCCC3)c2ccccc2n1 ?
ABCG2 block: 3; WT yeast gro inh: 62*; RAM network inh: -1; ABCB1 inh: 0; L major viab: 5

How did CCCNS(=O)(=O)c1ccc(CCC(=O)N2CCN(c3ccc(F)cc3)CC2)cc1 do in these assays?
ABCG2 block: 9; WT yeast gro inh: -4; RAM network inh: 6; ABCB1 inh: 1; L major viab: 57*

What do the screens show for `COc1ccc(/C=C2\CCc3ccccc3C2=O)cc1Cn1cccn1`?
ABCG2 block: 6; WT yeast gro inh: 52; RAM network inh: 2; ABCB1 inh: 1; L major viab: 86*

How did Cc1cc(Nc2ccc(Cl)cc2)n2nnnc2n1 do in these assays?
ABCG2 block: 3; WT yeast gro inh: 10; RAM network inh: 0; ABCB1 inh: 0; L major viab: 6

What do the screens show for `COc1ccc(NC(=O)c2cc3c(=O)n(C)c4ccccc4c3s2)cc1OC`?
ABCG2 block: -2; WT yeast gro inh: -5; RAM network inh: 3; ABCB1 inh: -1; L major viab: 2

What do the screens show for `COc1ccccc1-c1nc(C#N)c(N2CCc3ccccc3C2)o1`?
ABCG2 block: 10; WT yeast gro inh: -4; RAM network inh: 10*; ABCB1 inh: 1; L major viab: 3

How did O=C(NNC(=S)NC(=O)c1cccnc1)c1ccccc1 do in these assays?
ABCG2 block: 2; WT yeast gro inh: -22; RAM network inh: 0; ABCB1 inh: 0; L major viab: -4

Results for CCOc1ccc(NC(=S)N(CC)Cc2ccccc2)cc1 ?
ABCG2 block: 18; WT yeast gro inh: 8; RAM network inh: 0; ABCB1 inh: 2; L major viab: -2

Results for Cc1ccc(S(=O)(=O)N(C)C)cc1-n1c(SCC(=O)Nc2ccc(F)c(F)c2F)nc2ccccc2c1=O ?
ABCG2 block: 2; WT yeast gro inh: -18; RAM network inh: 8; ABCB1 inh: 7; L major viab: 31

Results for COc1cc2nc(NCCCN3CCN(C)CC3)n3nc(-c4ccccc4)nc3c2cc1OC ?
ABCG2 block: 25; WT yeast gro inh: 16; RAM network inh: 0; ABCB1 inh: 5; L major viab: 101*

Results for Cc1cnccc1CN(C)Cc1cn(C)nc1-c1ccc(Oc2ccccc2)cc1 ?
ABCG2 block: 2; WT yeast gro inh: 50; RAM network inh: 1; ABCB1 inh: 2; L major viab: 89*

How did CCC(C)(C)c1ccc(OCCCC[n+]2cccc(C)c2)c(C(C)(C)CC)c1 do in these assays?
ABCG2 block: 4; WT yeast gro inh: 98*; RAM network inh: -2; ABCB1 inh: 0; L major viab: 100*

How did COCCNC(=O)C(c1cccc(OC)c1)N(Cc1cccs1)C(=O)Cn1nnc2ccccc21 (centres undefined) do in these assays?
ABCG2 block: 1; WT yeast gro inh: -1; RAM network inh: 8.6*; ABCB1 inh: 0; L major viab: -2

Results for COc1ccccc1N1CCN(C(=O)C(NS(=O)(=O)c2cccs2)c2ccccc2)CC1 (centres undefined) ?
ABCG2 block: 5; WT yeast gro inh: -37; RAM network inh: 1; ABCB1 inh: 2; L major viab: 14

Results for CCn1c2ccccc2c2cc(NC(=O)CSc3nnc(-c4ccccc4)o3)ccc21 ?
ABCG2 block: -1; RAM network inh: 5; ABCB1 inh: 0; L major viab: 85*

Results for Cc1ccc(C(=O)N[C@H](C(=O)Nc2cc(Cl)cc(Cl)c2)C(C)C)cc1 ?
ABCG2 block: 2; WT yeast gro inh: -9; RAM network inh: 2; ABCB1 inh: 0; L major viab: -3

How did Cc1ccccc1Nc1nc(N)nc(CSc2nc3ccccc3c(=O)n2C)n1 do in these assays?
ABCG2 block: 3; WT yeast gro inh: 4; RAM network inh: 4; ABCB1 inh: 1; L major viab: 6

What do the screens show for `N#Cc1ccc(/C=C/C(=O)c2cccnc2)cc1`?
ABCG2 block: 10; WT yeast gro inh: 1; RAM network inh: 0; ABCB1 inh: 0; L major viab: 101*

How did COC(=O)c1nn(-c2ccccc2)c(Sc2ccc(Cl)cc2)c1/C=N/O do in these assays?
ABCG2 block: 2; WT yeast gro inh: 0; RAM network inh: 3; ABCB1 inh: 3; L major viab: 1
